Laboratory results from ChEMBL document CHEMBL1137508, “Pentacyclic triterpenes. Part 5: synthesis and SAR study of corosolic acid derivatives as inhibitors of glycogen phosphorylases” (Bioorg Med Chem Lett, 2007).
Calls of active or inactive are those of the source. The rule behind the calls is not given here.

How the values were obtained:
[1] = (§1) Inhibition of rabbit muscle glycogen phosphorylase a; set-up: species or system Oryctolagus cuniculus
Procedure, shortened: (§2)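 Rabbit muscle glycogen phosphorylase a activity was measured in the glycogen-synthesis direction by quantifying phosphate released from glucose-1-phosphate. Values are means of three experiments.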

Oryctolagus cuniculus = species: Oryctolagus cuniculus; assay: as §1; procedure, shortened: as §2

| IC50 [1] | Activity (Oryctolagus cuniculus) | Compound |
| --- | --- | --- |
| 20 µM |  | C[C@H]1[C@H](C)CC[C@]2(C(=O)O)CC[C@]3(C)C(=CC[C@@H]4[C@@]5(C)C[C@@H](O)[C@H](O)C(C)(C)[C@@H]5CC[C@]43C)[C@H]12 [COROSOLIC ACID] |
| 324 µM |  | C[C@H]1[C@H](C)CC[C@]2(C(=O)OCc3ccccc3)CC[C@]3(C)C(=CC[C@@H]4[C@@]5(C)C[C@@H](O)[C@@H](O)C(C)(C)[C@@H]5CC[C@]43C)[C@H]12 |
|  | inactive | C[C@H]1[C@H](C)CC[C@]2(C(=O)OCC(=O)O)CC[C@]3(C)C(=CC[C@@H]4[C@@]5(C)C[C@@H](O)[C@H](O)C(C)(C)[C@@H]5CC[C@]43C)[C@H]12 |
| 82.5 µM |  | CCCOC(=O)[C@]12CC[C@@H](C)[C@H](C)[C@H]1C1=CC[C@@H]3[C@@]4(C)C[C@@H](O)[C@H](O)C(C)(C)[C@@H]4CC[C@@]3(C)[C@]1(C)CC2 |
| 91.2 µM |  | C=CCOC(=O)[C@]12CC[C@@H](C)[C@H](C)[C@H]1C1=CC[C@@H]3[C@@]4(C)C[C@@H](O)[C@H](O)C(C)(C)[C@@H]4CC[C@@]3(C)[C@]1(C)CC2 |
| 41.2 µM |  | C[C@H]1[C@H](C)CC[C@]2(C(=O)OCc3ccccc3)CC[C@]3(C)C(=CC[C@@H]4[C@@]5(C)C[C@@H](O)[C@H](O)C(C)(C)[C@@H]5CC[C@]43C)[C@H]12 |
| 7.31 µM |  | C[C@H]1[C@H](C)CC[C@]2(C(=O)OCc3ccccc3)CC[C@]3(C)C(=CC[C@@H]4[C@@]5(C)C=C(O)C(=O)C(C)(C)[C@@H]5CC[C@]43C)[C@H]12 |
| 92.1 µM |  | CCCCOC(=O)[C@]12CC[C@@H](C)[C@H](C)[C@H]1C1=CC[C@@H]3[C@@]4(C)C[C@@H](O)[C@H](O)C(C)(C)[C@@H]4CC[C@@]3(C)[C@]1(C)CC2 |
| 37.7 µM |  | CC(=O)O[C@@H]1C[C@]2(C)[C@H]3CC=C4[C@@H]5[C@@H](C)[C@H](C)CC[C@]5(C(=O)O)CC[C@@]4(C)[C@]3(C)CC[C@H]2C(C)(C)[C@H]1O |
| 3.26 µM |  | CCCCCC(=O)O[C@@H]1C[C@]2(C)[C@H]3CC=C4[C@@H]5[C@@H](C)[C@H](C)CC[C@]5(C(=O)O)CC[C@@]4(C)[C@]3(C)CC[C@H]2C(C)(C)[C@H]1O |
| 62.1 µM |  | C[C@H]1[C@H](C)CC[C@]2(C(=O)OCn3cccn3)CC[C@]3(C)C(=CC[C@@H]4[C@@]5(C)C[C@@H](O)[C@H](O)C(C)(C)[C@@H]5CC[C@]43C)[C@H]12 |
| 77.9 µM |  | CCCC(=O)O[C@@H]1C[C@]2(C)[C@H]3CC=C4[C@@H]5[C@@H](C)[C@H](C)CC[C@]5(C(=O)O)CC[C@@]4(C)[C@]3(C)CC[C@H]2C(C)(C)[C@H]1O |
| 722 µM |  | C[C@H]1[C@H](C)CC[C@]2(C(=O)OCc3ccccc3)CC[C@]3(C)C(=CC[C@@H]4[C@@]5(C)C[C@@H](OC(=O)CCC(=O)O)[C@H](OC(=O)CCC(=O)O)C(C)(C)[C@@H]5CC[C@]43C)[C@H]12 |
| 35 µM |  | CC(=O)O[C@@H]1C[C@]2(C)[C@H]3CC=C4[C@@H]5[C@@H](C)[C@H](C)CC[C@]5(C(=O)O)CC[C@@]4(C)[C@]3(C)CC[C@H]2C(C)(C)[C@H]1OC(C)=O |
| 5.1 µM |  | C[C@H]1[C@H](C)CC[C@]2(C(=O)O)CC[C@]3(C)C(=CC[C@@H]4[C@@]5(C)C[C@@H](OC(=O)c6ccccc6)[C@H](O)C(C)(C)[C@@H]5CC[C@]43C)[C@H]12 |
| 444 µM |  | Cc1ccc(S(=O)(=O)O[C@@H]2C[C@]3(C)[C@H]4CC=C5[C@@H]6[C@@H](C)[C@H](C)CC[C@]6(C(=O)OCc6ccccc6)CC[C@@]5(C)[C@]4(C)CC[C@H]3C(C)(C)[C@H]2O)cc1 |

| IC50 [1] | Activity (Oryctolagus cuniculus) | Compound |
| --- | --- | --- |
| 78.7 µM |  | CCCC(=O)O[C@@H]1C[C@]2(C)[C@H]3CC=C4[C@@H]5[C@@H](C)[C@H](C)CC[C@]5(C(=O)O)CC[C@@]4(C)[C@]3(C)CC[C@H]2C(C)(C)[C@H]1OC(=O)CCC |
| 31.8 µM |  | C[C@H]1[C@H](C)CC[C@]2(C(=O)OCc3ccccc3)CC[C@]3(C)C(=CC[C@@H]4[C@@]5(C)C[C@@H](O)C(=O)C(C)(C)[C@@H]5CC[C@]43C)[C@H]12 |
| 116 µM |  | C[C@H]1[C@H](C)CC[C@]2(C(=O)O)CC[C@]3(C)C(=CC[C@@H]4[C@@]5(C)C[C@H](O)[C@H](O)C(C)(C)[C@@H]5CC[C@]43C)[C@H]12 |
| 106 µM |  | C[C@H]1[C@H](C)CC[C@]2(C(=O)O[C@@H]3O[C@H](CO)[C@@H](O)[C@H](O)[C@H]3O)CC[C@]3(C)C(=CC[C@@H]4[C@@]5(C)C[C@@H](O)[C@H](O)C(C)(C)[C@@H]5CC[C@]43C)[C@H]12 |
| 46.7 µM |  | CCOC(=O)[C@]12CC[C@@H](C)[C@H](C)[C@H]1C1=CC[C@@H]3[C@@]4(C)C[C@@H](O)[C@H](O)C(C)(C)[C@@H]4CC[C@@]3(C)[C@]1(C)CC2 |
| 102 µM |  | CCOC(=O)COC(=O)[C@]12CC[C@@H](C)[C@H](C)[C@H]1C1=CC[C@@H]3[C@@]4(C)C[C@@H](O)[C@H](O)C(C)(C)[C@@H]4CC[C@@]3(C)[C@]1(C)CC2 |
| 96.7 µM |  | CCC(=O)O[C@@H]1C[C@]2(C)[C@H]3CC=C4[C@@H]5[C@@H](C)[C@H](C)CC[C@]5(C(=O)O)CC[C@@]4(C)[C@]3(C)CC[C@H]2C(C)(C)[C@H]1O |
| 43.4 µM |  | C[C@H]1[C@H](C)CC[C@]2(C(=O)OCc3ccccc3)CC[C@]3(C)C(=CC[C@@H]4[C@@]5(C)C[C@@H](OS(C)(=O)=O)[C@H](O)C(C)(C)[C@@H]5CC[C@]43C)[C@H]12 |
| 373 µM |  | CC(=O)OC[C@H]1O[C@@H](OC(=O)[C@]23CC[C@@H](C)[C@H](C)[C@H]2C2=CC[C@@H]4[C@@]5(C)C[C@@H](O)[C@H](O)C(C)(C)[C@@H]5CC[C@@]4(C)[C@]2(C)CC3)[C@H](OC(C)=O)[C@@H](OC(C)=O)[C@@H]1OC(C)=O |
| 73.7 µM |  | CCC(=O)O[C@@H]1C[C@]2(C)[C@H]3CC=C4[C@@H]5[C@@H](C)[C@H](C)CC[C@]5(C(=O)O)CC[C@@]4(C)[C@]3(C)CC[C@H]2C(C)(C)[C@H]1OC(=O)CC |
|  | inactive | C[C@H]1[C@H](C)CC[C@]2(C(=O)O)CC[C@]3(C)C(=CC[C@@H]4[C@@]5(C)C[C@@H](OC(=O)CCC(=O)O)[C@H](OC(=O)CCC(=O)O)C(C)(C)[C@@H]5CC[C@]43C)[C@H]12 |
| 69.5 µM |  | C[C@H]1[C@H](C)CC[C@]2(C(=O)OCc3ccccc3)CC[C@]3(C)C(=CC[C@@H]4[C@@]5(C)C[C@@H]6OC6C(C)(C)[C@@H]5CC[C@]43C)[C@H]12 (single isomer, unassigned) |
| 108 µM |  | C[C@H]1[C@H](C)CC[C@]2(C(=O)OCc3ccccc3)CC[C@]3(C)C(=CC[C@@H]4[C@@]5(C)C[C@H](O)[C@H](O)C(C)(C)[C@@H]5CC[C@]43C)[C@H]12 |
| 212 µM |  | C[C@H]1[C@H](C)CC[C@]2(C(=O)O)CC[C@]3(C)C(=CC[C@@H]4[C@@]5(C)C[C@@H](O)[C@@H](O)C(C)(C)[C@@H]5CC[C@]43C)[C@H]12 [PYGENIC ACID A] |
| 33.7 µM |  | COC(=O)[C@]12CC[C@@H](C)[C@H](C)[C@H]1C1=CC[C@@H]3[C@@]4(C)C[C@@H](O)[C@H](O)C(C)(C)[C@@H]4CC[C@@]3(C)[C@]1(C)CC2 [COROSOLIC ACID METHYL ESTER] |
